Screening data (PubChem BioAssay)
Hits are enriched below; roughly 4.6% of the tested compounds scored in any of these assays.
FAS TE block = FAS thioesterase domain inhibitors, primary screen, biochemical, fluorescence intensity, uHTS. Fatty acid synthase (Homo sapiens), P49327. inhibition, % at 15 µM. actives 0.67% (n = 360,000). recombinant FAS-TE, OMFH fluorogenic substrate, fluorescence endpoint;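 active means compounds whose normalised, plate-corrected inhibition of enzyme fluorescence in the single-dose primary screen is 50% or more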;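 further: 0% = DMSO with enzyme and 100% = substrate without enzyme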
Rtt109 Vps75 = inhibitors of C. albicans Rtt109/Vps75 HAT, primary screen, biochemical, ThioGlo CoA-SH fluorescence, plate reader | purified Rtt109/Vps75, 4 h | inhibition, % at 34.9 µM | actives 0.16% (n = 330,000);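 active means inhibition of at least 50% in every replicate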
ALR inh = inhibitors of human ALR sulfhydryl oxidase, primary screen, biochemical, H2O2 detection, HRP-luminol luminescence, single point; inhibition, % (test concentration not listed); actives 3.8% (n = 290,000); purified ALR, DTT oxidation; AID 485317, 2010;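 active means mean replicate inhibition above about 79%, with every replicate also reaching it, limit read from the data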
Target sequence (P55789 whole entry, looked up): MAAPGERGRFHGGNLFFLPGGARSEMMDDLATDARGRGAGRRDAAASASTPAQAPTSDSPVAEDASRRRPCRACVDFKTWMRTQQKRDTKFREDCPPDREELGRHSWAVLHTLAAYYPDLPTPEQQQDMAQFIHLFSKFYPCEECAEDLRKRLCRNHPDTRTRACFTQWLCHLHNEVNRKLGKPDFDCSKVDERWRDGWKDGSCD
HDAC3 inhib = HDAC3 deacetylase inhibitors, primary screen, biochemical, fluorescence, cell-free homogeneous | AID 2718, 2010 | Histone deacetylase 3 (Homo sapiens), O15379 | recombinant HDAC3, fluorogenic peptide/trypsin coupled | inhibition, % at 8.3 µM | actives 0.15% (n = 320,000); in the data active means inhibition above about 26%, passing the limit was not always enough
PfM18AAP inh = PfM18AAP inhibitors, malaria aminopeptidase, primary screen, biochemical, QFRET, recombinant enzyme. H-Glu-NHMec fluorogenic cleavage. actives 1.2% (n = 290,000). inhibition, % at 7.35 µM. M18 aspartyl aminopeptidase (Plasmodium falciparum 3D7);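 active means inhibition above the campaign mean inhibition over all tested compounds plus 3 SD, cut at about 28% in these data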;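 further: 0% = plate median of test compound wells and 100% = 2 mM ZnCl2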
UCH37 DUB inh = inhibitors of human UCH37 deubiquitinase, primary screen, biochemical, Ub-AMC cleavage, fluorescence | inhibition, % (no concentration beside the values) | actives 0.33% (n = 330,000) | purified proteasome/UCH37;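 active means mean inhibition over replicate wells above about 20%, limit read from the data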;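 further: 0% = compound-free wells with enzyme and 100% = wells lacking proteasome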
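Test system – human UCH37 enzyme supplied as purified proteasome complex · Incubation – 30 min preincubation with enzyme, 25 min cleavage at room temperature · Detection – AMC fluorescence from Ub-AMC cleavage, excitation 355 nm, emission 460 nm · Benchmarks – no-proteasome wells (full inhibition) and compound-free wells (no inhibition)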
Starred values were filed as active, the others as inactive; ? = inconclusive; nt = not tested or not shown.

SMILES	FAS TE block	Rtt109 Vps75	ALR inh	HDAC3 inhib	PfM18AAP inh	UCH37 DUB inh
CCOC(=O)c1cc(C#N)c(SC)nc1C	9	-2	-1	2	9	6
CC(CC(=O)Nc1ccccc1)=NNC(=O)COc1ccc(C)cc1Br	nt	nt	nt	nt	nt	4
CNC(=S)NN(c1ccccc1)c1ccccc1	-4	19	95*	-2	2	3
O=S(=O)(Nc1nc2ccccc2nc1NCCO)c1cccc(Cl)c1	2	-5	3	-9	-6	-11
COc1ccc(C2N(Cc3ccccc3)CC(=O)N2N=C(C)c2ccccc2)cc1 (stereo unspecified)	nt	nt	nt	nt	nt	1
CCOc1cc(C=NNC(=O)c2cccnc2)ccc1OC(=O)c1ccco1	nt	nt	nt	nt	nt	7
CCN(C(=O)CSc1nnc(Cc2ccccc2F)n1N)C1CCS(=O)(=O)C1 (stereo unspecified)	-10	-2	nt	6	-10	27*
Cc1nc(N2CCN(c3ccccc3)CC2)[nH]c(=O)c1C	-4	-3	97*	6	0	4
COc1cc(NC(=O)N2c3ccccc3Sc3ccccc32)c(C(=O)O)cc1OC	5	1	99*	?	9	5
Cc1cccc(NC(=O)CSCC(=O)Nc2cccc3ncccc23)c1	-10	-2	99*	-4	nt	-1
CNC(=S)NN=Cc1ccc(OCc2ccccc2)c(Br)c1	nt	nt	nt	nt	nt	-23
COCCNC(=S)NN(c1ccccc1)c1ccccc1	0	7	82*	4	1	-1
O=C1[C@H]2[C@@H](c3ccc(Cl)cc3)N3C(=O)N(c4cccc(Cl)c4)C(=O)[C@@]3(Cc3ccccc3)[C@H]2C(=O)N1C1CCCCC1	94*	-2	nt	3	nt	-2
Cc1cccc(NC(=O)CN2CCSc3ccccc32)c1	-3	2	nt	5	0	-2
O=C(Nc1nnc(Cc2ccc([N+](=O)[O-])cc2)s1)c1ccc2c(c1)OCO2	0	9	-6	3	3	-1
CN(CC(=O)Nc1cccc2ccccc12)C(=O)c1ccc(NC(=O)CC#N)cc1	-2	-2	94*	-9	nt	1
Cc1cc(C)nc(SCC(=O)NN=C/C(Br)=C/c2ccccc2)n1	nt	nt	nt	nt	nt	4
CCc1ccccc1NN=C(C)c1c(O)cc(C)oc1=O	nt	nt	nt	nt	nt	5
CCN(CC)CCCn1c2c(c(SCC(=O)Nc3ccc4c(c3)OCCO4)nc1=O)CCC2	-5	-5	98*	-6	nt	4
O=C1CSC(=S)N1/N=C/c1cc(Br)c(O)c(Br)c1	-37	11	34	-6	40*	nt
Cc1ccc(N(CC(=O)NN=Cc2cccnc2)S(=O)(=O)c2ccccc2)cc1	nt	nt	nt	nt	nt	1
NS(=O)(=O)c1ccc(NN=Cc2ccccc2Br)cc1	nt	nt	nt	nt	nt	-4
O=C(NN=CCCc1ccccc1)c1ccc(CN2c3cccc4cccc(c34)S2(=O)=O)cc1	nt	nt	nt	nt	nt	-111
CCOC(=O)Cn1c(C)[n+](CC(=O)c2ccccc2)c2ccccc21	2	55*	0	0	-4	6
Cc1ccc(C=NNC(=O)Cc2cccs2)o1	nt	nt	nt	nt	nt	2
SMILES	FAS TE block	Rtt109 Vps75	ALR inh	HDAC3 inhib	PfM18AAP inh	UCH37 DUB inh
CCN(CC)c1ccc(C=NNC(=O)c2cccc(S(=O)(=O)Nc3ccccc3OC)c2)cc1	nt	nt	nt	nt	nt	-49
Cc1ccc(NC2CCCN(C(=O)c3cn(C)c4ccccc34)C2)cc1C (stereo unspecified)	2	2	92*	-4	-4	2
COc1cc(C=NNC(=O)c2[nH]nc3c2CCc2ccccc2-3)ccc1O	nt	nt	nt	nt	nt	-2
O=c1[nH]c(Nc2ccccc2)cc2ccccc12	29	-5	6	-2	9	-27
CC(C)CC(COCc1ccc([N+](=O)[O-])cc1)N1CCN(C(=O)c2ccc(C(F)(F)F)cc2)CCC1=O (stereo unspecified)	57*	2	-3	-6	0	0
Brc1ccc(-c2ncc3ccccn23)cc1	-4	-16	89*	8	7	-26
CCCC1=NN2C(=N)/C(=C\c3ccc(SCc4ccco4)o3)C(=O)N=C2S1	-11	9	99*	1	17	nt
